For orientation: IC50 means the concentration needed to halve the response being measured.

Assay [1] concerns the target T1, Neuropeptide Y receptor type 4 (Homo sapiens, UniProt P50391). Put plainly: Allosteric antagonist activity at […]-tagged human NPY4R expressed in COS7 cells co-expressing Gqi5-alpha assessed as inhibition of PP-induced Ca2+ flux by Fluo-2 AM dye based fluorescent assay relative to control. The assay is classed as functional, cell-based. A general note: A change in cytosolic calcium serves as a functional read-out for many receptors and channels.

In assay [2] the target is T2, Neuropeptide Y receptor type 1 (Mus musculus) (UniProt Q04573).
T2 sequence (whole entry): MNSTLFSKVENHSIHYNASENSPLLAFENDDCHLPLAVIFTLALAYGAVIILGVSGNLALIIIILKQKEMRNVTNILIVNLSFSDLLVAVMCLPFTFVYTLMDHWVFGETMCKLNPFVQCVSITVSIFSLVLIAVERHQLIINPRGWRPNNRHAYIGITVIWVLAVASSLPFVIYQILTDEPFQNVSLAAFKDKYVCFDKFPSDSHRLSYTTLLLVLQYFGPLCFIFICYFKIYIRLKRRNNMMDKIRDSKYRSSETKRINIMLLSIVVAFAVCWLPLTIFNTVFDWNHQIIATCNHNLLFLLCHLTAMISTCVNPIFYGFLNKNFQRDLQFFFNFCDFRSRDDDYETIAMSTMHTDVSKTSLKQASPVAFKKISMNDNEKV
The experiment in a line: Allosteric antagonist activity at NPY1R in mouse descending colon mucosa assessed as reduction in PYY-induced ion transport at 30 uM by electrophysiology.

The target in assay [3] is T3, Neuropeptide Y receptor type 2 (Mus musculus) (UniProt P97295).
T3 sequence (whole entry): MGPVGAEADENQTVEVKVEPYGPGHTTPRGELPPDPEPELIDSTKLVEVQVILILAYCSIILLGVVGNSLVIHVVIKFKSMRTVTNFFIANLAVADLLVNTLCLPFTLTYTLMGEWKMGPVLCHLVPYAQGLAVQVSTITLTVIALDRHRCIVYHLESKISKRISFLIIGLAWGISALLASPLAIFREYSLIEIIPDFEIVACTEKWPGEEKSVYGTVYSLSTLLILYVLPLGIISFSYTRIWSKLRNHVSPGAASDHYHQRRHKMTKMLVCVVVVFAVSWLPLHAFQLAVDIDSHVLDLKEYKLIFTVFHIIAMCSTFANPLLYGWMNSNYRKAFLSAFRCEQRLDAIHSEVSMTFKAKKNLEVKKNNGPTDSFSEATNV
Put plainly: Allosteric antagonist activity at NPY2R in mouse descending colon mucosa assessed as reduction in PYY-induced ion transport at 30 uM by electrophysiology.

The target of assay [4] is T2, Neuropeptide Y receptor type 1 (Mus musculus). The experiment in a line: Allosteric antagonist activity at NPY1R in mouse descending colon mucosa assessed as reduction in PYY-induced ion transport at 0.3 to 30 uM by electrophysiology. As to conditions: dose 0.3-30 µM.
Assay [5] has as its target T3, Neuropeptide Y receptor type 2 (Mus musculus). The experiment in a line: Allosteric antagonist activity at NPY2R in mouse descending colon mucosa assessed as reduction in PYY-induced ion transport at 0.3 to 30 uM by electrophysiology. The following applies: dose 0.3-30 µM.
For assay [6], the target named is T1, Neuropeptide Y receptor type 4. Put plainly: Allosteric antagonist activity at human NPY4R expressed in HEK293 cells assessed as reduction in PP-induced arrestin-3 recruitment at 30 uM measured after 30 mins by BRET assay. As to conditions: filed as allosteric antagonist. The assay is classed as cell-based. The essentials:
(§1)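 BRET in HEK293 cells transiently expressing Y4R-Rluc8 and venus-arr3. Pretreated with 30 μM compound or DMSO, then read continuously for 30 min after 100 nM PP. Fluorescence/luminescence ratio, unstimulated control subtracted to give netBRET. Rate constant k from a one-phase association fit. N ≥ 4, unpaired t-test.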
On the technique in general: Arrestin recruitment assays detect the binding of arrestin to an activated receptor.

For assay [7] the target is unchanged. The experiment in a line: Allosteric antagonist activity at human NPY4R expressed in HEK293 cells assessed as reduction in rate of PP-induced arrestin-3 recruitment at 30 uM measured after 30 mins by BRET assay. The following applies: filed as allosteric antagonist. The assay is classed as cell-based. The essentials: as §1
Assay [8] has the same target. The experiment in a line: Inhibition of receptor internalization of eYFP-tagged human NPY4R expressed in HEK293 cells at 30 uM after 30 mins by fluorescence microscopy. The class given is cell-based. The essentials:
(§2)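 HEK293 cells stably expressing Y4R-eYFP, nuclei stained with Hoechst. Cells given 30 μM compound or DMSO in OptiMEM, then 10 or 100 nM PP (or medium) for 30 min at 37 °C. eYFP imaged at a fixed 400 ms exposure. Cell-surface fluorescence quantified as pixel intensity, normalized to unstimulated DMSO control.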

For assay [9] the target is unchanged. The experiment in a line: Inhibition of 10 nM PP-induced receptor internalization of eYFP-tagged human NPY4R expressed in HEK293 cells at 30 uM after 30 mins by fluorescence microscopy. As to conditions: filed as allosteric antagonist. The class given is cell-based. Put shortly: as §2
Assay [10] has the same target. Put plainly: Inhibition of 100 nM PP-induced receptor internalization of eYFP-tagged human NPY4R expressed in HEK293 cells at 30 uM after 30 mins by fluorescence microscopy. The assay is classed as cell-based. The following applies: filed as allosteric antagonist. Put shortly:
as §2

Assay [11] shares this target. The experiment in a line: Displacement of [125I]-PP from human NPY4R expressed in HEK293 cell membranes incubated for 5 hrs by microBeta scintillation counting assay. As to conditions: Cell membrane, filed as allosteric antagonist. The essentials: (§3)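 Membranes from stable HEK293 Y4R-eYFP cells, 0.3 μg in HEPES buffer (25 mM HEPES, […], 1 mM MgCl2, Pefabloc, pH 7.4) with DMSO or compound. Incubated with 60 or 180 pM human ¹²⁵I-PP for 5 h at room temperature. Nonspecific binding set with 1 μM PP. Bound ligand collected on PEI-soaked GF/C filters and counted by scintillation.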
Background: Loss of bound radioactivity is the signal in a displacement assay; it reports binding, not function.

Assay [12] shares this target. The experiment in a line: Displacement of [125I]-PP from human NPY4R expressed in HEK293 cell membranes assessed as remaining radioligand binding incubated for 5 hrs using 60 pM [125I]-PP by microBeta scintillation counting assay. The following applies: Cell membrane, filed as allosteric antagonist. Put shortly: as §3
The target is the same in assay [13]. The experiment in a line: Displacement of [125I]-PP from human NPY4R expressed in HEK293 cell membranes assessed as remaining radioligand binding incubated for 5 hrs using 180 pM [125I]-PP by microBeta scintillation counting assay. The following applies: Cell membrane. Put shortly: as §3
The target in assay [14] is T4, Neuropeptide Y receptor type 1 (Homo sapiens) (UniProt P25929).
T4 sequence (whole entry): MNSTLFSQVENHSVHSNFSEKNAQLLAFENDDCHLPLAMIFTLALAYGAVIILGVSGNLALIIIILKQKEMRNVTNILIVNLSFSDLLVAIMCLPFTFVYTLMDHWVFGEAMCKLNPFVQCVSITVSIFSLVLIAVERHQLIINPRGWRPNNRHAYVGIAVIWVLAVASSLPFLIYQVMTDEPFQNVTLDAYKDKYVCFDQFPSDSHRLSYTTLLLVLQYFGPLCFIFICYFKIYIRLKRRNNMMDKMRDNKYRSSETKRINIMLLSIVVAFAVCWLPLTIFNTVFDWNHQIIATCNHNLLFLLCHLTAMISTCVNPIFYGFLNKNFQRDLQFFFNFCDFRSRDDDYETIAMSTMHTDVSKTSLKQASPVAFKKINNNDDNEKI
Put plainly: Allosteric antagonist activity at […]-tagged human NPY1R expressed in COS7 cells co-expressing Gqi5-alpha assessed as inhibition of NPY-induced Ca2+ flux at 30 uM by Fluo-2 AM dye based fluorescent assay. The class given is functional, cell-based. The essentials:
(§4)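 Stable COS7 lines expressing Y1R-, Y2R- or Y5R-eYFP plus chimeric Δ6Gαqi4myr, loaded with 2.4 μM Fluo2-AM in HBSS/20 mM HEPES/2.5 mM probenecid pH 7.4. After 20 s baseline, DMSO or 30 μM compound added, NPY added 110 s later, 140 s run. Read at ex 485/em 525 nm. Signal taken as x-fold over basal, normalized to 1 μM NPY maximum. N ≥ 3.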

Assay [15] deals with T5, Neuropeptide Y receptor type 2 (Homo sapiens) (UniProt P49146).
T5 sequence (whole entry): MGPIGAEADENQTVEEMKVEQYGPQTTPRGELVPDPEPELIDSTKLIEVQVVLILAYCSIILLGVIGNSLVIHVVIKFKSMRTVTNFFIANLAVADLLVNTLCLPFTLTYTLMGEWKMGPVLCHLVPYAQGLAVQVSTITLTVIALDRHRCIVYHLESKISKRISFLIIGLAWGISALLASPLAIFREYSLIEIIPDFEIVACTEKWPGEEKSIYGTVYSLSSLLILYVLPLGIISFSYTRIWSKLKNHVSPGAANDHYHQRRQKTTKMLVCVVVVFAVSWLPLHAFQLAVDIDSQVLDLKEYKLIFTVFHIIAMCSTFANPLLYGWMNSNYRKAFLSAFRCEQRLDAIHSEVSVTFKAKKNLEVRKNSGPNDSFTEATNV
Put plainly: Allosteric antagonist activity at […]-tagged human NPY2R expressed in COS7 cells co-expressing Gqi5-alpha assessed as inhibition of NPY-induced Ca2+ flux at 30 uM by Fluo-2 AM dye based fluorescent assay. The assay is classed as functional, cell-based. Put shortly:
as §4

The target of assay [16] is T6, Neuropeptide Y receptor type 5 (Homo sapiens) (UniProt Q15761).
T6 sequence (whole entry): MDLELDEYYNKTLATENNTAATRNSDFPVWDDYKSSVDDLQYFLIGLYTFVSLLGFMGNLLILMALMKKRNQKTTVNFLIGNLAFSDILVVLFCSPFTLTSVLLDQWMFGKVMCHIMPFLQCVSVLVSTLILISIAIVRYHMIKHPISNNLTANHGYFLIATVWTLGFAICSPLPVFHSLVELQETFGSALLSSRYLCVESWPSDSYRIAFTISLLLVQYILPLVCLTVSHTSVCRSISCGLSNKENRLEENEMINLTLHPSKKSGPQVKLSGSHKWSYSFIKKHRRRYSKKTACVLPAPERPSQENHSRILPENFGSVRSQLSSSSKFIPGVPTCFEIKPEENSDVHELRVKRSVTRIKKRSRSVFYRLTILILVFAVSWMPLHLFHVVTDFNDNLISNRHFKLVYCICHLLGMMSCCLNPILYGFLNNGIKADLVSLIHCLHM
Put plainly: Allosteric antagonist activity at […]-tagged human NPY5R expressed in COS7 cells co-expressing Gqi5-alpha assessed as inhibition of NPY-induced Ca2+ flux at 30 uM by Fluo-2 AM dye based fluorescent assay. The assay is classed as functional, cell-based. Put shortly: as §4

Assay [17] has as its system COS7. The experiment in a line: Allosteric antagonist activity at human NPY4R chimera containing NPY1R transmembrane helix 1 expressed in COS7 cells co-expressing Gqi5-alpha assessed as inhibition of PP-induced Ca2+ flux at 15 uM by Fluo-2 AM dye based fluorescent assay. The class given is cell-based. Put shortly:
(§5)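 Y4R/Y1R chimeras carrying Y1R TM1, TM2 or ECL2 segments, C-terminal eYFP, transiently cotransfected with Δ6Gαqi4myr in COS7 cells. Fluo2-AM Ca²⁺ flux. 15 μM antagonist or DMSO added, followed by PP. Reduction in PP response given relative to DMSO control, normalized to 1 μM PP.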

Assay [18] deals with COS7. The experiment in a line: Allosteric antagonist activity at human NPY4R chimera containing NPY1R transmembrane helix 2 expressed in COS7 cells co-expressing Gqi5-alpha assessed as inhibition of PP-induced Ca2+ flux at 15 uM by Fluo-2 AM dye based fluorescent assay. The assay is classed as cell-based. The essentials: as §5
For assay [19], the system named is COS7. The experiment in a line: Allosteric antagonist activity at human NPY4R chimera containing NPY1R extracellular loop 2 expressed in COS7 cells co-expressing Gqi5-alpha assessed as inhibition of PP-induced Ca2+ flux at 15 uM by Fluo-2 AM dye based fluorescent assay. The assay is classed as cell-based. Put shortly: as §5

Activity calls are given as the source filed them. No cut-off for these calls is given here.

T1 sequence (P50391 whole entry): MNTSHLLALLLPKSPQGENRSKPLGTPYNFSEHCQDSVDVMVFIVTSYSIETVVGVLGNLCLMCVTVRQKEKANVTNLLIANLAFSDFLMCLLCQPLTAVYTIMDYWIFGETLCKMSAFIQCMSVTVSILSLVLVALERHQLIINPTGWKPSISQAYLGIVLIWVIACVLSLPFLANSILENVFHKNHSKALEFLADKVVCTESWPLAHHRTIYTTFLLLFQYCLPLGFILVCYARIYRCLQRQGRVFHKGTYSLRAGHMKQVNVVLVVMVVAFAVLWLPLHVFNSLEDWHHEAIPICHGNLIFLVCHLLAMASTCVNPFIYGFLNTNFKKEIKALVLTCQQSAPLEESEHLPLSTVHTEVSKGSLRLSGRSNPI

As for `CS(=O)(=O)N1CCCC[C@@H]1C(=O)Nc1nc2cc3c(cc2s1)OCCO3`, the pIC50 result in assay [1] is “inactive”. Further, the IC50 result in assay [1] (cos7) is listed as “Not Active”. Also, the inhibition result in assay [2], in [3], in assay [4] and in assay [5] was “inactive” each time.

For `CS(=O)(=O)N1CCCCC1C(=O)Nc1nc2cc3c(cc2s1)OCCO3` (racemic), the IC50 in assay [1] (read-out: IC50) worked out at 4 µM. Also, the inhibition result in assay [6], in assay [7], in assay [9] and in assay [10] was “Active” each time. For the same compound, the inhibition result (in [8]; in [13]; in [14]; in assay [15]; in [16]; with COS7 [17]) was “inactive” in each case. Also, the inhibition result with COS7 [18] and in the assay with COS7 [19] was “inactive” throughout. Also, in assay [11], the inhibition entry was “Dose-dependent effect”. The Activity in assay [12] turned out to be 15%.

For the origin of these results see ChEMBL document CHEMBL4732214, “Highly Selective Y Receptor Antagonist Binds in an Allosteric Binding Pocket” (J Med Chem, 2021).
